Experimental data taken from paper PMC6453127 (Biochimica et biophysica acta. General subjects, 2017).
“Also recorded” adds a separate entry of the source.

Experiments:
GST-Hsp90α CTD [1] = target: T1, GST-Hsp90α CTD (Homo sapiens, UniProt P07900); assay: ADH aggregation; format: biochemical
In short: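 Reaction: 6.2 μM equine ADH, with or without 500 nM GST-Hsp90α CTD and compound. Aggregation induced at 55 °C, read as absorbance at 360 nm every minute for 90 min. The 90-min endpoint was used, with the mean of ADH alone set to 100%. Three independent experiments.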

full-length Hsp90α = full-length Hsp90α (Homo sapiens, UniProt P07900); assay: BS3 crosslinking assay, full length Hsp90α; format: biochemical; details: 2 μM protein; BS3 crosslinker
In short: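 Full-length Hsp90α used at 2 μM in 50 mM NaPO₄ and 150 mM NaCl, preincubated with compound for 1 h at room temperature. BS3 crosslinker added at 66–200 μM final for 1 h at RT, then quenched with 50 mM Tris-HCl pH 7.5 for 15 min. Analysed by 10% SDS-PAGE and western blot.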

Hsp90 CTD = assay: DTT-induced insulin aggregation chaperone assay; format: biochemical; details: 100 μM compound; 10 μM Hsp90 CTD
In short: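 200 μM insulin preincubated with 10 μM Hsp90 CTD, with or without compound, in 10 mM NaPO₄ and 100 mM NaCl at 30 °C for 1 h. Aggregation induced with 20 mM DTT and followed by absorbance at 650 over 40 min in a plate reader.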

GST-Hsp90α NTD (9–236) = GST-Hsp90α NTD (9–236) (Homo sapiens, UniProt P07900); assay: DARTs assay with GST-Hsp90α NTD; format: binding; details: 200 μM compound
DU-145 = assay: NCI-60 screen, DU-145 prostate cancer cell line; format: cell-based, human; details: NCI re-screen
In short: (§1)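 NCI Developmental Therapeutics Program re-screen, 5-concentration dose response. Growth measured by SRB staining.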

GST-Hsp90α NTD [2] = target: T2, GST-Hsp90α NTD (Homo sapiens, UniProt P07900); assay: ATP-agarose pulldown, Hsp90 NTD; format: binding; details: 200 μM compound, 6 μM NTD
GST-Hsp90α CTD [3] = target: T1, GST-Hsp90α CTD; assay: ATP-agarose pulldown, Hsp90 CTD; format: binding; details: 200 μM compound, 6 μM CTD
His6-Hsp90β CTD = His6-Hsp90β CTD (Homo sapiens, UniProt P08238); assay: BS3 crosslinking dimerization/oligomerization assay, His6-Hsp90β CTD; format: biochemical; details: 2 μM protein; BS3 crosslinker
Sequence of His6-Hsp90β CTD (P08238 530-724): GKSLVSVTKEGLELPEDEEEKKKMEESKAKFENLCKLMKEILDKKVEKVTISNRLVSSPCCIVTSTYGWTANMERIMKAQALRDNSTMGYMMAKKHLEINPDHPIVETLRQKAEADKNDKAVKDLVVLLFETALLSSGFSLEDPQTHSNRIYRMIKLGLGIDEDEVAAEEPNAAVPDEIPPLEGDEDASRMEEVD

Lewis lung carcinoma = details: 3.12 mg/kg; Lewis lung carcinoma mouse model; ref http://dtp.cancer.gov; cited from earlier work
GST-Hsp90α CTD [4] = target: T1, GST-Hsp90α CTD; assay: BS3 crosslinking assay, GST-Hsp90α CTD; format: biochemical; details: 2 μM protein; NSC145366 10 μM to 100 μM
BSA = BSA (Bos taurus, UniProt P02769); assay: Crosslinking specificity control with BSA; format: biochemical
Sequence of BSA (P02769 25-607): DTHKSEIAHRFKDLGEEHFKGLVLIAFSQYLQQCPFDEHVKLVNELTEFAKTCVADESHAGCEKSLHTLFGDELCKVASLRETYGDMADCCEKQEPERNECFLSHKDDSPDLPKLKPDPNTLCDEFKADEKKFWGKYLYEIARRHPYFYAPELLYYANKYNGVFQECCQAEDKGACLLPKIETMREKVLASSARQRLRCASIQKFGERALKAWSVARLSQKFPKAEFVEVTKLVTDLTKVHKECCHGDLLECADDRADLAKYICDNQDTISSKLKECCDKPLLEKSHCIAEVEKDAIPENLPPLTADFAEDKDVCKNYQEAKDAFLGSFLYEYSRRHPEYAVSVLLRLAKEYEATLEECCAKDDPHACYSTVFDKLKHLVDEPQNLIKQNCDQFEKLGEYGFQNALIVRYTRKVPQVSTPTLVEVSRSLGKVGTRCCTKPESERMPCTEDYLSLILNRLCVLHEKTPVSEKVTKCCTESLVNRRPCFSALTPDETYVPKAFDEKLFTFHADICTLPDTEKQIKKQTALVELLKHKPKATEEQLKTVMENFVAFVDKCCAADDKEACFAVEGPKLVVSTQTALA

Hsp90β [5] = target: T3, Hsp90β (Homo sapiens, UniProt P08238); assay: Transcreener ADP Hsp90 ATPase assay; format: biochemical; details: read-out: IC50, Hsp90β ATPase function; 0.5 μM Hsp90β, 250 μM ATP, 37 °C 30 min
T3 sequence (P08238 whole entry): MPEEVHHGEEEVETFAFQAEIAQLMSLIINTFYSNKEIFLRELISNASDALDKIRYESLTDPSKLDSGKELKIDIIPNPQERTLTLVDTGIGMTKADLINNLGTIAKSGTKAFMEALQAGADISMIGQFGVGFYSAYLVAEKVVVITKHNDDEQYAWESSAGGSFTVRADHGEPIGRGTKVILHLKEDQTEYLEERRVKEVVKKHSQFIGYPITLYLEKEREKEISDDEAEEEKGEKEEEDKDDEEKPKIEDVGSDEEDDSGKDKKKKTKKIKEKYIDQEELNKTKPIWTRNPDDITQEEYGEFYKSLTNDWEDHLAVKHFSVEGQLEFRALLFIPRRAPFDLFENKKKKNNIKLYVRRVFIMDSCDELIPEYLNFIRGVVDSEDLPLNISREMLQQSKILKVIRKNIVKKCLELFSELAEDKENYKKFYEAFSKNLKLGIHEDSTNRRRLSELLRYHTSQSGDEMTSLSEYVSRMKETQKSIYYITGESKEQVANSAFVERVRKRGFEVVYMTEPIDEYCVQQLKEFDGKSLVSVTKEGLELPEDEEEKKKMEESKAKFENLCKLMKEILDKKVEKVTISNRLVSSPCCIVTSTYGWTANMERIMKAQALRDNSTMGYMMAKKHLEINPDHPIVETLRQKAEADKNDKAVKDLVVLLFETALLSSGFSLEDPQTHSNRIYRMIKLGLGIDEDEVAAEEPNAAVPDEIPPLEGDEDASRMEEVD

[6] = mouse xenograft models; ref http://dtp.cancer.gov; cited from earlier work
Hsp90β [7] = target: T3, Hsp90β; assay: Competitive displacement of FITC-GA; format: binding; details: competitor 3 nM to 3 μM; 60 nM Hsp90β, 5 nM FITC-GA
Hsp70 = Hsp70 (Homo sapiens, UniProt P0DMV8); assay: Transcreener ADP Hsp70 ATPase assay; format: biochemical; details: 0.5 μM Hsp70; up to 200 μM
Sequence of Hsp70 (P0DMV8 whole entry): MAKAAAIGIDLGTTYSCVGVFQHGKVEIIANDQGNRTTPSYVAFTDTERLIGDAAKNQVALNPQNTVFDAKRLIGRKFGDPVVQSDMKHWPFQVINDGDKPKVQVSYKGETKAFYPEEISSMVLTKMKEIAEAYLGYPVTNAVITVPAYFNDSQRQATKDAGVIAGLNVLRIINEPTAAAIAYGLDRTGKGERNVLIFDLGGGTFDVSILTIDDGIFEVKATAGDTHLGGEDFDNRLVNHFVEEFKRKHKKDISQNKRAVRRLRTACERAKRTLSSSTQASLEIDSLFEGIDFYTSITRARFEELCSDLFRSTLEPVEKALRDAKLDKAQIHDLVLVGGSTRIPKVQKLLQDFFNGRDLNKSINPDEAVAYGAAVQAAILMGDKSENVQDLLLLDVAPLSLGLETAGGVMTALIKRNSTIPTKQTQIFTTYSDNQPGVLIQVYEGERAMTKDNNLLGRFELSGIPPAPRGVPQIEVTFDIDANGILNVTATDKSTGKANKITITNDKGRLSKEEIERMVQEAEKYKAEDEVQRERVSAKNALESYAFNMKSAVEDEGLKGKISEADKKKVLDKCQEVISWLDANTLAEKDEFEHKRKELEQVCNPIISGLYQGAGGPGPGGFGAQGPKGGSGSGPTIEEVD
In short: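 Stopped with EDTA stop-and-detect buffer containing ADP² antibody-IRDye QC-1 and 8 nM ADP Alexa594 tracer, 1 h at RT. Endpoint fluorescence intensity read. Three experiments, four-parameter logistic fit.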

PC3 = assay: NCI-60 screen, PC3 prostate cancer cell line; format: cell-based, human; details: NCI re-screen
In short: as §1

Hsp90β [8] = target: T3, Hsp90β; assay: Microscale thermophoresis; format: binding; details: read-out: Kd (MST); labeled Hsp90β 40 nM
GST-Hsp90α NTD [9] = target: T2, GST-Hsp90α NTD; assay: BS3 crosslinking assay, GST-Hsp90α NTD; format: biochemical; details: 2 μM protein
In short: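 2 μM protein buffer-exchanged into 50 mM NaPO₄ and 150 mM NaCl, then preincubated with compound for 1 h at room temperature. BS3 added at 66–200 μM final for 1 h at RT, then quenched with 50 mM Tris-HCl pH 7.5 for 15 min. Boiled in SDS dye, run on 10% SDS-PAGE, western-blotted and probed with anti-GST antibody.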

Hsp90 = assay: Luciferase refolding assay in rabbit reticulocyte lysate; format: biochemical
In short: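 Recombinant luciferase at 100 μg/mL in Tricine pH 7.8 buffer (MgCl₂, DTT, EDTA, 10% glycerol, 10 mg/mL BSA), heat-denatured at 41 °C for 30 min. Then added to rabbit reticulocyte lysate preincubated at 30 °C with compound. Aliquots taken every 15 min for 90 min into luciferase reagent and luminescence read. DMSO at 90 min set to 100%. Triplicate.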

Hsp90α = Hsp90α (Homo sapiens, UniProt P07900); assay: DARTs assay, full-length recombinant Hsp90α, pronase proteolysis; format: binding; details: 200 μM compound
GST-Hsp90α CTD (626–732) = GST-Hsp90α CTD (626–732) (Homo sapiens, UniProt P07900); assay: DARTs assay with GST-Hsp90α CTD; format: binding; details: 200 μM compound
LNCaP cells [10] = assay: Cytotoxicity to LNCaP cells; format: cell-based; details: 5 μM; data not shown
LNCaP cells [11] = assay: Western blot of Hsp90 clients and heat shock proteins in LNCaP cells; format: cell-based; details: 48 h
In short: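 ATCC LNCaP cells kept in ATCC-recommended medium, authenticated and used within 20 passages. Cells treated for 48 h, trypsinised, PBS-washed and lysed in RIPA with protease inhibitors, 1 mM PMSF, 0.1% Triton X-100 and 1 mM DTT. Protein measured by Bradford before western blot. Band intensities of treated samples expressed as percentage of vehicle.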

CC(C)(C)CC(C)(C)NCC(O)COc1ccc(C(C)(C)c2ccc(OCC(O)CNC(C)(C)CC(C)(C)C)cc2)cc1.Cl (stereo not drawn) [NSC145366, 1-(4-(2-(4-(2-hydroxy-3-(2,4,4-trimethylpentan-2-ylami-no)propoxy)phenyl)propan-2-yl)phenoxy)-3-(2,4,4-trimethylpentan-2-ylamino)propan-2-ol hydrochloride]
level of ADH aggregation, dose dependence (GST-Hsp90α CTD [1]; 10 μM to 40 μM): increases the level of ADH aggregation in a dose dependent manner | inhibition of Hsp90 CTD chaperone (anti-aggregation) activity, ADH aggregation assay (GST-Hsp90α CTD [1]; 40 μM compound, 500 nM Hsp90 CTD, 55 °C, end point 90 min): completely eliminates CTD chaperone activity | oligomerization state of full-length Hsp90α (crosslinking) (full-length Hsp90α): presence of a higher-order oligomer | inhibition of CTD chaperone activity, insulin aggregation (Hsp90 CTD): inhibits CTD chaperone activity | protection of Hsp90 NTD from pronase degradation (DARTs) (GST-Hsp90α NTD (9–236)): no protection observed | GI50 (DU-145): 1380 nM | inhibition of NTD binding to ATP-agarose (GST-Hsp90α NTD [2]): does not disrupt NTD or CTD binding to ATP | inhibition of CTD binding to ATP-agarose (GST-Hsp90α CTD [3]): does not disrupt NTD or CTD binding to ATP | oligomerization state of His6-Hsp90β CTD (crosslinking) (His6-Hsp90β CTD): even higher order oligomerized species; also recorded: CTD monomer band was eliminated | antitumor activity, treated/control (Lewis lung carcinoma): 68% | oligomerization state of GST-Hsp90α CTD (crosslinking) (GST-Hsp90α CTD [4]): induced CTD oligomerization increases in a dose dependent manner | oligomerization of BSA (BSA): does not induce oligomerization of BSA | IC50 (Hsp90β [5]): ~109 µM | toxic dose [6]: ≥ 6.25 mg/kg | competition with FITC-GA binding to Hsp90β (Hsp90β [7]): does not compete with FITC-GA binding | inhibition of Hsp70 ATPase function (Hsp70): no inhibitory activity up to 200 μM | GI50 (PC3): 1850 nM | Kd (Hsp90β [8]): ~3.8 µM | oligomerization of GST-Hsp90α NTD (crosslinking) (GST-Hsp90α NTD [9]): no effect on oligomerization of the NTD | level of inhibition of luciferase refolding compared with Cm A1 (Hsp90; 25 and 50 μM): greater than C-terminal inhibitor Cm A1 | luciferase refolding (luciferase activity vs vehicle) (Hsp90; rabbit reticulocyte lysate, 90 min): decreased luciferase activity as compared to vehicle treated lysates | protection of Hsp90α from pronase degradation (DARTs) (Hsp90α): protection of Hsp90α was clearly observed | protection of Hsp90 CTD from pronase degradation (DARTs) (GST-Hsp90α CTD (626–732)): protects the Hsp90 CTD from pronase degradation | cytotoxicity to LNCaP cells (LNCaP cells [10]): completely cytotoxic | induction of classical heat shock response (Hsp70, Hsp27, Hsp40) (LNCaP cells [11]): not detectable | AR expression level compared to DMSO (LNCaP cells [11]; 1 μM and 3 μM): 50% | Akt expression (LNCaP cells [11]; 1 μM and 3 μM): do not show significant downregulation | BRAF expression (LNCaP cells [11]; 1 μM and 3 μM): do not show significant downregulation | BRCA1 expression level compared to DMSO (LNCaP cells [11]; 3 μM): 15% | Hsp40 expression (LNCaP cells [11]; 3 μM): only appears to induce Hsp40 expression after 48 h cellular treatment at the highest concentration
